Compound activity from PubChem BioAssay.
PTK2B oligo ant – blocks oligomerization of human Pyk2 in cells; Q14289; Q293 cells, Pyk2 FERM NanoBiT luminescence; stronger effect = lower value; z-score (the deposit names both 25 µM and 10 µM); 99,000 tested, 0.83% active; AID 1347419;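 active = Z-score of -3 or lower, scaled per plate to the spread of control and sample wells; inactive = z-score above -3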;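 also: negative z-score means lost luminescence so less FERM oligomerization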
Target sequence (Q14289 whole entry, looked up): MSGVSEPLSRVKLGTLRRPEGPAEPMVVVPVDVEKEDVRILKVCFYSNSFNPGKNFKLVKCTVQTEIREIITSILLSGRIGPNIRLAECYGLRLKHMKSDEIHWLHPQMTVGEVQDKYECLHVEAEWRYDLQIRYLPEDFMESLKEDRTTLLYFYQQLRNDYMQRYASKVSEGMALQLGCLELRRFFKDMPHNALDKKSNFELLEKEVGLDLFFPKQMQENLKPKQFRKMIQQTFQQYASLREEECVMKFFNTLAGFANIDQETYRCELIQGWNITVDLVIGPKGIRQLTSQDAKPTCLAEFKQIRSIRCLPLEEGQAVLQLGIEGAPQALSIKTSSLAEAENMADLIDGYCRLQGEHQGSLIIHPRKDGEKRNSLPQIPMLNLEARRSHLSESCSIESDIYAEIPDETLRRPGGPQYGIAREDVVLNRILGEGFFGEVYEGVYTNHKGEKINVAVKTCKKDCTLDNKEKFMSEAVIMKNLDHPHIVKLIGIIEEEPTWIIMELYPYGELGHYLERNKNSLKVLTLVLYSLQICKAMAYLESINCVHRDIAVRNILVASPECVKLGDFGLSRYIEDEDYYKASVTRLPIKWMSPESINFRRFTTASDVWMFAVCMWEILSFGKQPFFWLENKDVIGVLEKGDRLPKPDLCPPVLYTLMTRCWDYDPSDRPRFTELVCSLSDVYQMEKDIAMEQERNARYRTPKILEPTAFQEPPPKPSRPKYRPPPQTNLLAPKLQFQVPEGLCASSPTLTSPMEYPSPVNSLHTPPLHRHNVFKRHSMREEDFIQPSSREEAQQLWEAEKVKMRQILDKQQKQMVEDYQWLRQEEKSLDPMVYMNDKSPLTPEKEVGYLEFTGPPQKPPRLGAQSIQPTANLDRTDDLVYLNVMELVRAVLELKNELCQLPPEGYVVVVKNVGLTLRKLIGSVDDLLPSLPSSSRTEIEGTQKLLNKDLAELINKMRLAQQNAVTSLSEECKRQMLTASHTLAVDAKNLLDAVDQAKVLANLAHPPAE
H69AR growth 86K – growth inhibitors of human H69AR lung tumor cells. H69AR lung tumor viability, ATP luminescence, 72 h; stronger effect = lower value. viability, % at 10 µM. 85,000 tested, 6% active. AID 598;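 active = viability at or below 40%; inactive = viability above 40%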;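 also: multidrug resistant small cell line overexpressing MRP-1 efflux transporter; 100% = mean luminescence of untreated control wells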
HUVEC prolif 384 – blocks proliferation of human endothelial cells; HUVEC proliferation, CellTiter-Glo luminescence, 72 h; stronger effect = lower value; viability, % at 10 µM (by protocol); 86,000 tested, 1.1% active; AID 648;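 active = viability at or below 30%; inactive = viability above 30%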;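 also: 100% = median luminescence of DMSO-only cell control wells on each plate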
Lung fibro prol – blocks proliferation of human lung fibroblasts. LL 47 human lung fibroblast viability, ATP luminescence; stronger effect = lower value. 85,000 tested, 1.1% active. viability, % at 10 µM;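 active = viability at or below 50% in the single dose screen; inactive = viability above 50%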;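 also: compound exposure lasted 72 h before the ATP readout; 100% = median luminescence of untreated cell-only wells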
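Test system: LL 47 human lung fibroblasts / Incubation: 72 h compound exposure at 37 °C after overnight plating / Technique: luminescent ATP detection, CellTiter-Glo / Compound dosing: 0.1% DMSO in all compound wells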
MT1-MMP txn act – activates MT1-MMP transcription; AID 750; HT1080 MT1-MMP promoter luciferase reporter, luminescence, overnight; stronger effect = higher value; 86,000 tested, 0.16% active; activation factor at 10 µM;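 active = activation factor of at least 2 for MT1-MMP transcription at 10 µM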
Jurkat tox 60K – reduces viability or proliferation of Jurkat cells; Jurkat E6.1 viability, ATP luminescence, 48 h; inhibition, % at 4 µM; 56,000 tested, 1.2% active; AID 463;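 active = inhibition above the mean inhibition of all tested compounds plus 3 SD, cut at about 28% in these data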
* = called active by the depositor. Rows were chosen to be rich in hits. Some 5.9% of all compounds tested hit in one or more screens of this group.

O=c1c2ccccc2nc(SCc2cc(F)ccc2F)n1C1CCCC1 was read as PTK2B oligo ant -0.04.
Screening COc1ccc(-c2nn(-c3ccccc3)cc2/C=N/N2C(=O)CSC2=S)cc1 returned PTK2B oligo ant -0.86, H69AR growth 86K 60, HUVEC prolif 384 4.0*, Lung fibro prol 59 and MT1-MMP txn act 1.5.
Screening Cc1ccc(CSCCNC(=O)/C=C/c2ccccc2Cl)cc1 returned PTK2B oligo ant -1.2.
Screening c1cc2c3c(cccc3c1)NC1(CCCCCC1)N2 returned PTK2B oligo ant -1.3, H69AR growth 86K 51, HUVEC prolif 384 5.5*, Lung fibro prol 83, MT1-MMP txn act 1.2 and Jurkat tox 60K 0.
For O=C(Nc1ccc(-c2nc3cc(Cl)ccc3o2)cc1)C1CCCO1 (centres undefined) the results were PTK2B oligo ant -0.4, H69AR growth 86K 33*, HUVEC prolif 384 113, Lung fibro prol 71 and MT1-MMP txn act 0.9.
Cc1cc(-c2nc3ncccc3o2)ccc1NC(=O)CC(C)C was read as MT1-MMP txn act 1.3 and Jurkat tox 60K -10.
`COC(=O)C(O)(CC(=O)Nc1cc(Cl)ccc1Cl)C(F)(F)F` (centres undefined) gave PTK2B oligo ant 1.4, H69AR growth 86K 97, HUVEC prolif 384 87, Lung fibro prol 94 and MT1-MMP txn act 1.2.
O=C(CSc1nnc(-c2cc(-c3cccs3)nc3ccccc23)o1)NC1CCCCC1 was read as PTK2B oligo ant -1.1, H69AR growth 86K 23*, HUVEC prolif 384 49, Lung fibro prol 107 and MT1-MMP txn act 1.4.
For CCOC(=O)C(C(=O)Nc1ccccc1)C1CCCCC1 (centres undefined) the results were PTK2B oligo ant 0.51, H69AR growth 86K 91, HUVEC prolif 384 85, Lung fibro prol 83, MT1-MMP txn act 1.1 and Jurkat tox 60K 0.
`O=C(Cc1ccccc1)Nc1nc2ccccc2s1` gave PTK2B oligo ant -1.2, H69AR growth 86K 91, HUVEC prolif 384 89, Lung fibro prol 92 and MT1-MMP txn act 2*.
Screening O=C(NN=C1CCCCCCCCCCC1)c1ccccc1F returned PTK2B oligo ant -0.58.
`COc1ccc(OC)c(CCNC(=O)Cn2sc3nc(C)cc(C)c3c2=O)c1` gave H69AR growth 86K 0.0*, HUVEC prolif 384 77, Lung fibro prol 31*, MT1-MMP txn act 1.2 and Jurkat tox 60K -2.
Screening CN(C)CCCNS(=O)(=O)c1ccc(N2CCC(c3ccc(Cl)cc3)=N2)cc1 returned H69AR growth 86K 0.5*, HUVEC prolif 384 3.2* and Lung fibro prol 1.6*.
COC(=O)[C@@]1(Cc2ccc(OC)cc2)[C@H]2c3cc(C(=O)N4CCCC4)n(Cc4cc(C)n(C)n4)c3C[C@H]2CN1C(=O)c1ccccc1 was read as MT1-MMP txn act 1.
COc1ccccc1-c1nnc(Nc2nc3c(OC)cccc3s2)o1 was read as PTK2B oligo ant 1.3, MT1-MMP txn act 1.5 and Jurkat tox 60K 87*.
For CCCCOC(=O)Nc1sc2c(c1C(=O)OC)CCC2 the results were PTK2B oligo ant -0.1, H69AR growth 86K 96, HUVEC prolif 384 101, Lung fibro prol 98, MT1-MMP txn act 1.3 and Jurkat tox 60K 5.
CCCC1=Nc2cc(C(=O)NCCCOCC)ccc2Sc2ccccc21 was read as PTK2B oligo ant -0.41, H69AR growth 86K 33*, HUVEC prolif 384 38, Lung fibro prol 58 and MT1-MMP txn act 0.4.
